Measured values from ChEMBL document CHEMBL4819017 (Eur J Med Chem, 2021).

Tests used:
[1] = biological target: Phosphatidylinositol 4,5-bisphosphate 3-kinase catalytic subunit alpha isoform (Homo sapiens, UniProt P42336); experiment: Inhibition of human full length p110alpha (1 to 1068 residues) expressed in baculovirus-infected Sf21 cells by ADP-Hunter Plus assay
[2] = Inhibition of PI3K/mTOR in human U2OS cells assessed as inhibition of AKT1 phosphorylation at Ser473 residue by C-ELISA; assay type: cell-based
In short: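 U2OS osteosarcoma cells grown in 0.1% FBS and serum-stimulated. Endogenous phospho-AKT1 Ser473 quantified by cell-based ELISA with chemiluminescent substrate. Signal plotted against inhibitor concentration and fitted to a sigmoid dose-response curve.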

[3] = Metabolic stability in human liver microsomes assessed as parent compound remaining in presence of NADPH regenerating system at 0.5 uM measured after 15 mins by LC-MS/MS analysis; assay type: ADME, Microsome; details: read-out: Stabilty
In short: (§1)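 Human, mouse or rat liver microsomes at 0.5 mg/ml protein with compound at 0.5 µM and NADPH-regenerating system, 37 °C with shaking. Control wells contain 0.1 M potassium phosphate instead of the regenerating system. Reaction stopped with acetonitrile/0.1% formic acid, centrifuged, supernatant analyzed by LC-MS/MS. Result is percent parent compound remaining.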

[4] = Metabolic stability in mouse liver microsomes assessed as parent compound remaining in presence of NADPH regenerating system at 0.5 uM measured after 15 mins by LC-MS/MS analysis; assay type: ADME, Microsome; details: read-out: Stabilty; in short: as §1
[5] = Metabolic stability in rat liver microsomes assessed as parent compound remaining in presence of NADPH regenerating system at 0.5 uM measured after 15 mins by LC-MS/MS analysis; assay type: ADME, Microsome; details: read-out: Stabilty; in short: as §1
Cytochrome P450 1A2 = biological target: T1, Cytochrome P450 1A2 (Homo sapiens, UniProt P05177); experiment: Inhibition of CYP1A2 (unknown origin) using Luciferin-ME as substrate at 10 uM preincubated with enzyme and substrate for 5 mins followed by addition of NADPH regeneration system and measured after 60 mins by luminescence method; assay type: ADME
T1 sequence (P05177 whole entry): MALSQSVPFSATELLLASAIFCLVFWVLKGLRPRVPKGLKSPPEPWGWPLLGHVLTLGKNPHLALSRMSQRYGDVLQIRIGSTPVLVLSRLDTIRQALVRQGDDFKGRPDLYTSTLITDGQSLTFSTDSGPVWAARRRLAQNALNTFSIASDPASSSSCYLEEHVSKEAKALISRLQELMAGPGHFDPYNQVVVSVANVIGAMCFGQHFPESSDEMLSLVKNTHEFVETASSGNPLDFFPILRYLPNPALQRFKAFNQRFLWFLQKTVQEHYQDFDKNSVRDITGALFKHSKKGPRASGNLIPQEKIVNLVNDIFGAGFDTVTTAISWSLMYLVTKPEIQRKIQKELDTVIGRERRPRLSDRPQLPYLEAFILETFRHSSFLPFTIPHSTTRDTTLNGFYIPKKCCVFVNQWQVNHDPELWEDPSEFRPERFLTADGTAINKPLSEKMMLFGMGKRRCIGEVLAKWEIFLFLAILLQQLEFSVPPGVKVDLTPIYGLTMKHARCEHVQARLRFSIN
In short: (§2)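 P450-Glo luminescence assays with these substrates: Luciferin-ME (CYP1A2), Luciferin-PPXE (CYP3A4), Luciferin-H (CYP2C9), LuciferinH-EG (CYP2C19), Luciferin-ME-EG (CYP2D6). Compounds run in 1/3 serial dilutions from 10 µM in 0.5% DMSO with enzyme and substrate. After 5 min preincubation, NADPH regeneration reagent added; 60 min at 37 °C, then detection reagent for 30 min. Background subtracted.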

Cytochrome P450 3A4 = Cytochrome P450 3A4 (Homo sapiens, UniProt P08684); experiment: Inhibition of CYP3A4 (unknown origin) using Luciferin-PPXE as substrate at 10 uM preincubated with enzyme and substrate for 5 mins followed by addition of NADPH regeneration system and measured after 60 mins by luminescence method; assay type: ADME; in short: as §2
Cytochrome P450 2C9 = Cytochrome P450 2C9 (Homo sapiens, UniProt P11712); experiment: Inhibition of CYP2C9 (unknown origin) using Luciferin-H as substrate at 10 uM preincubated with enzyme and substrate for 5 mins followed by addition of NADPH regeneration system and measured after 60 mins by luminescence method; assay type: ADME; in short: as §2
Cytochrome P450 2C19 = Cytochrome P450 2C19 (Homo sapiens, UniProt P33261); experiment: Inhibition of CYP2C19 (unknown origin) using LuciferinH-EG as substrate at 10 uM preincubated with enzyme and substrate for 5 mins followed by addition of NADPH regeneration system and measured after 60 mins by luminescence method; assay type: ADME; in short: as §2
Cytochrome P450 2D6 = Cytochrome P450 2D6 (Homo sapiens, UniProt P10635); experiment: Inhibition of CYP2D6 (unknown origin) using Luciferin-ME-EG as substrate at 10 uM preincubated with enzyme and substrate for 5 mins followed by addition of NADPH regeneration system and measured after 60 mins by luminescence method; assay type: ADME; in short: as §2
[6] = biological target: Voltage-gated inwardly rectifying potassium channel KCNH2 (Homo sapiens, UniProt Q12809); experiment: Inhibition of human ERG by fluorescence polarization assay
In short: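 Predictor h-ERG membrane preparations (sonicated) incubated with test compound dilutions and fluorescent tracer (working 4X tracer at 4 nM) at room temperature for ≥1 h. Read-out by fluorescence polarization, ex 530/25, em 590/35.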

[7] = biological target: Phosphatidylinositol 4,5-bisphosphate 3-kinase catalytic subunit gamma isoform (Homo sapiens, UniProt P48736); experiment: Inhibition of human p110gamma using PIP2 as substrate in presence of ATP measured by HTRF assay
In short: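 HTRF PI3-kinase assay with PIP2 at 10 µM. Enzyme and ATP levels (ATP at 50× KM): p110α/p85α 100 pM with 200 µM ATP; p110δ/p85α 100 pM with 200 µM ATP; p110β/p85α 500 pM with 250 µM ATP; p110γ 4 nM with 100 µM ATP. Activity normalized to no-compound control, variable-slope sigmoidal fit. Two independent experiments in duplicate.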

[8] = Inhibition of PI3K/mTOR in human MCF7 cells assessed as reduction of AKT phosphorylation at Ser473 residue measured after 3 hrs by western blot assay; assay type: cell-based; details: MCF7, 3 h
In short: (§3)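 MCF7 cells treated for 3 h across a dose range, washed and lysed with phosphatase and protease inhibitors. Lysates run on 10% SDS-PAGE and blotted, antibodies incubated overnight at 4 °C.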

[9] = Inhibition of PI3K/mTOR in human MCF7 cells assessed as reduction of AKT phosphorylation at Thr308 residue measured after 3 hrs by western blot assay; assay type: cell-based; details: MCF7, 3 h; in short: as §3
[10] = Inhibition of PI3K/mTOR in human MCF7 cells assessed as reduction of P70S6K phosphorylation at Thr389 residue measured after 3 hrs by western blot assay; assay type: cell-based; details: MCF7, 3 h; in short: as §3
[11] = Inhibition of PI3K/mTOR in human MCF7 cells assessed as reduction of S6 phosphorylation at Ser235/236 residue measured after 3 hrs by western blot assay; assay type: cell-based; details: MCF7, 3 h; in short: as §3
HT-29 = experiment: Growth inhibition of human HT-29 cells harboring mutated p110alpha measured after 72 hrs by Cell titre Glo-luminiscence cell viability assay; assay type: functional
In short: (§4)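 Cells harvested just before confluency and seeded at 4,000 cells/well, then left 24 h before dosing. Serial dilutions from 10 mM DMSO stocks, final DMSO ≤0.5%, each concentration in duplicate.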

NCI-H1975 = experiment: Growth inhibition of human NCI-H1975 cells harboring mutated p110alpha measured after 72 hrs by Cell titre Glo-luminiscence cell viability assay; assay type: functional; in short: as §4
PC-3 = experiment: Growth inhibition of human PC-3 cells harboring PTEN inactivation measured after 72 hrs by Cell titre Glo-luminiscence cell viability assay; assay type: functional; in short: as §4
DU-145 = experiment: Growth inhibition of human DU-145 cells harboring wild type p110alpha and PTEN measured after 72 hrs by Cell titre Glo-luminiscence cell viability assay; assay type: functional; in short: as §4
A549 = experiment: Growth inhibition of human A549 cells harboring wild type p110alpha and PTEN measured after 72 hrs by Cell titre Glo-luminiscence cell viability assay; assay type: functional; in short: as §4

Sequence of Phosphatidylinositol 4,5-bisphosphate 3-kinase catalytic subunit alpha isoform (P42336 whole entry, the tested form may be a part, canonical isoform): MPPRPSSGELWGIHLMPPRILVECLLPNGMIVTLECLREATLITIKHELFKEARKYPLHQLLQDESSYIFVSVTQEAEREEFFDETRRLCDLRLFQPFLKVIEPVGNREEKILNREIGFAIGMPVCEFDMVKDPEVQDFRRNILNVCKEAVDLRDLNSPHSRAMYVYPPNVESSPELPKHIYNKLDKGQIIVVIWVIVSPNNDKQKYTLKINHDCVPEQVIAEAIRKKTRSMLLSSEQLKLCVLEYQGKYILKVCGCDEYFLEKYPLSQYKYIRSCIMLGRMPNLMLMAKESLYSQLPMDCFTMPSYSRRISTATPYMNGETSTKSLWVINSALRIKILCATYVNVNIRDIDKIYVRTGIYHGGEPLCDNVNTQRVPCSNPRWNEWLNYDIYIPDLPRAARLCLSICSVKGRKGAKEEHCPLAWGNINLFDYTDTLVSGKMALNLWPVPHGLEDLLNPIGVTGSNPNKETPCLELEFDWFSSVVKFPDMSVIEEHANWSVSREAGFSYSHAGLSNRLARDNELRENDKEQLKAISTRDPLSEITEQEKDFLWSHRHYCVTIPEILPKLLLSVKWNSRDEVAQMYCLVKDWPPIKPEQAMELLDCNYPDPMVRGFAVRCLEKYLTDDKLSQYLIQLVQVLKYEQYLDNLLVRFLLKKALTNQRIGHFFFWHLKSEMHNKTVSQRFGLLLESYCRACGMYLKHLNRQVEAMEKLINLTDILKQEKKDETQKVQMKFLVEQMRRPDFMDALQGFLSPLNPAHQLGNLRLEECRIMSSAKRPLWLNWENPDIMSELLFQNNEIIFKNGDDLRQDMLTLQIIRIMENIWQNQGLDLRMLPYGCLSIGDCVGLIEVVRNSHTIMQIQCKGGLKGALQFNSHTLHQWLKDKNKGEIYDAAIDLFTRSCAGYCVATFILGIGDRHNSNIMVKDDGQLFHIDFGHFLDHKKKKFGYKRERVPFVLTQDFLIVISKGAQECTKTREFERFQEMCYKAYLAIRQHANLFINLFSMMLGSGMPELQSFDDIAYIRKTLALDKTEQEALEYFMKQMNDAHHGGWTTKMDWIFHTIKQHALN
Sequence of Phosphatidylinositol 4,5-bisphosphate 3-kinase catalytic subunit gamma isoform (P48736 whole entry, canonical isoform): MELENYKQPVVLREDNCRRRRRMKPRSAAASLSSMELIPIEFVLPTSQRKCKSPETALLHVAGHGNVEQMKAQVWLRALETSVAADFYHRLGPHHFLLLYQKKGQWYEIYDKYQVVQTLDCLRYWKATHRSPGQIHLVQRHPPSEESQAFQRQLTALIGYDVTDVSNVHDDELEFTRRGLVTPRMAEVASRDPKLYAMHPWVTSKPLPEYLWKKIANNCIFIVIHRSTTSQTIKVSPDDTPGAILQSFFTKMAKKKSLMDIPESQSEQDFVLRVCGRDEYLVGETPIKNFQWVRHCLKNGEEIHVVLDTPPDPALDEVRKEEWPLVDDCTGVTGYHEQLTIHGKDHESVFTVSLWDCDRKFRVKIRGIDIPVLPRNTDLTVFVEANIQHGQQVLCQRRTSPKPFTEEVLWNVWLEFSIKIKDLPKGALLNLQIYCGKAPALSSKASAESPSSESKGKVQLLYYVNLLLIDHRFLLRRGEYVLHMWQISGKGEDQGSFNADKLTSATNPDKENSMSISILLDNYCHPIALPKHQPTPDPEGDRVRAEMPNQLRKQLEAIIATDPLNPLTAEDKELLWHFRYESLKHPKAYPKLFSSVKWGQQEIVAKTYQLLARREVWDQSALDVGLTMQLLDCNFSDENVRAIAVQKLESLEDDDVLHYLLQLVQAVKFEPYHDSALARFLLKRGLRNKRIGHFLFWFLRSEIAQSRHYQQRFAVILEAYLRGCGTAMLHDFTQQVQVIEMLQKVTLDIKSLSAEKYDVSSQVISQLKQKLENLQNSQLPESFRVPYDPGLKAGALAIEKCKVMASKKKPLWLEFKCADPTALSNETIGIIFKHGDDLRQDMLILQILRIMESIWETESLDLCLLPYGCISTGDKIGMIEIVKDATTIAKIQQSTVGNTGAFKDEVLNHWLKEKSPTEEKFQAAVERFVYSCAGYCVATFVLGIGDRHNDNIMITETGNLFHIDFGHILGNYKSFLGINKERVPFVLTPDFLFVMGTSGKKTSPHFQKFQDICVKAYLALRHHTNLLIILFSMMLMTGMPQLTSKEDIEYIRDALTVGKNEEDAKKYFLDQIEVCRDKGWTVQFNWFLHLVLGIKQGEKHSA
Sequence of Voltage-gated inwardly rectifying potassium channel KCNH2 (Q12809 whole entry): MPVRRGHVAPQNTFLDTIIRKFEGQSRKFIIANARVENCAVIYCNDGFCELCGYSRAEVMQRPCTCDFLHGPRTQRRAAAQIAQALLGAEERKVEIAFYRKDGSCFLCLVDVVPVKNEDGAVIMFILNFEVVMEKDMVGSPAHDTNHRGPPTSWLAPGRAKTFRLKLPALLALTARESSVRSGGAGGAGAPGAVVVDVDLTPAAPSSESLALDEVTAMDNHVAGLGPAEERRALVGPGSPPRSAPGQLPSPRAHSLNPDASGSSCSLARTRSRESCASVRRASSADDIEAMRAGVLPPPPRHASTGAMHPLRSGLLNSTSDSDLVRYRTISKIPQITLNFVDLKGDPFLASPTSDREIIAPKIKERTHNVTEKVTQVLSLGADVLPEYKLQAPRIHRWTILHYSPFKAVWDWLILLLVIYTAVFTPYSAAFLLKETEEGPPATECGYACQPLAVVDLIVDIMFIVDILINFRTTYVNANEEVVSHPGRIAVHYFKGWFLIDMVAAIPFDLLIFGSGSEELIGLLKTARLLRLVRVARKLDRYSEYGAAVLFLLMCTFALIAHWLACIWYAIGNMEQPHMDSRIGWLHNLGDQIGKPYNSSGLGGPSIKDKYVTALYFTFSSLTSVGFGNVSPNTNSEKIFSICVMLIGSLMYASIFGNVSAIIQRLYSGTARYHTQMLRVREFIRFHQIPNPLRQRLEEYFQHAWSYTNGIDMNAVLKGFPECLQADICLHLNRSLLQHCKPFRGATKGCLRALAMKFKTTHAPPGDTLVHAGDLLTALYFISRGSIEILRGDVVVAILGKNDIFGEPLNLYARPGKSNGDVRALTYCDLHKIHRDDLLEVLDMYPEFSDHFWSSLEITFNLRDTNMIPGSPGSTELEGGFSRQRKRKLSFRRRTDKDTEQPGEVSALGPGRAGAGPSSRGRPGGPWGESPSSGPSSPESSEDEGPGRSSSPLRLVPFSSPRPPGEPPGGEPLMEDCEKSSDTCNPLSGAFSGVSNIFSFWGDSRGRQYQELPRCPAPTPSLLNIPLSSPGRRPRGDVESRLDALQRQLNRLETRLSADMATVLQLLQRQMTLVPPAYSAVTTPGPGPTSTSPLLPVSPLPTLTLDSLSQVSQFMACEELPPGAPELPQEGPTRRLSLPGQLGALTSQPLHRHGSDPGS
Sequence of Cytochrome P450 2C19 (P33261 whole entry): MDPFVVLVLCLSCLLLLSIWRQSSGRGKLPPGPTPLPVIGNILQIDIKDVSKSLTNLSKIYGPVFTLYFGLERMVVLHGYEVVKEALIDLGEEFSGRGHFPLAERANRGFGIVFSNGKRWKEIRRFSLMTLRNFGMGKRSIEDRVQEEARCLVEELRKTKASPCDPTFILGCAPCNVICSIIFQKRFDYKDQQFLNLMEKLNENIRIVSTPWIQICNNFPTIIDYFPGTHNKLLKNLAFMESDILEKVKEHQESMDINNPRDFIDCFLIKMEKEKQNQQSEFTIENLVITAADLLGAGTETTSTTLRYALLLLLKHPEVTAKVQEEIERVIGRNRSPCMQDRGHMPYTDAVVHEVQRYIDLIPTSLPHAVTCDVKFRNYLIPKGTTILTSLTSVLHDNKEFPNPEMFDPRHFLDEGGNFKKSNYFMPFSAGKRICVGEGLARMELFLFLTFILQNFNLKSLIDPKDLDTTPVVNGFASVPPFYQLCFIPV
Sequence of Cytochrome P450 2C9 (P11712 whole entry): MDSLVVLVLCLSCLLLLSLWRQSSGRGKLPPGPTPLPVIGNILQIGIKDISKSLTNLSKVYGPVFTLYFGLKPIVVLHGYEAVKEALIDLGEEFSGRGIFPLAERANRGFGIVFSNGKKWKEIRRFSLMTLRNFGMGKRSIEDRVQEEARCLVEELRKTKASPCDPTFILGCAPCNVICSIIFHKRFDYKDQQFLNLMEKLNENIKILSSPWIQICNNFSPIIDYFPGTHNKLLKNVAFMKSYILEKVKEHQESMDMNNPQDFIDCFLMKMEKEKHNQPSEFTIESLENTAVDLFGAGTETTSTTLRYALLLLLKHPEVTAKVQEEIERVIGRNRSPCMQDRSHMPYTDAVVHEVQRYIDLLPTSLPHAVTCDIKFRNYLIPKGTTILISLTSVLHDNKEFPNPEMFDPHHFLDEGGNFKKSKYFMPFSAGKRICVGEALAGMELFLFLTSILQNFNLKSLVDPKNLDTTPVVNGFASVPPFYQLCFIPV
Sequence of Cytochrome P450 2D6 (P10635 whole entry): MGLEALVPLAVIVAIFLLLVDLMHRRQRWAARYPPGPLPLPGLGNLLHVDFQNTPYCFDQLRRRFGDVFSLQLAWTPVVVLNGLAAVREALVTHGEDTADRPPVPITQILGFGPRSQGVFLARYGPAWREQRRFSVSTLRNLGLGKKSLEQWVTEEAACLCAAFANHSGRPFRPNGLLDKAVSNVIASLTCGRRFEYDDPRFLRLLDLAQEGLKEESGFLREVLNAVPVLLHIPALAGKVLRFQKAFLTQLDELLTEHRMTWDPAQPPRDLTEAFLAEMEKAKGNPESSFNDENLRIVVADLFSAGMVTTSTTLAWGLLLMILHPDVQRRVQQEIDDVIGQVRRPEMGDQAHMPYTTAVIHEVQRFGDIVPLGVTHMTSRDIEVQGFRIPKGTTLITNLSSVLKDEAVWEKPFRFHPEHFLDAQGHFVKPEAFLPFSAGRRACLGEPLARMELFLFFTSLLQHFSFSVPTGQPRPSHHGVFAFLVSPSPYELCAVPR

## COc1ncc2cc1NS(=O)(=O)c1cccc(c1)C(=O)NCc1cccc(c1)-c1ncnc3ccc-2cc13
[1]
  IC50: 2.5 nM
[2]
  EC50: 47.9 nM
[3]
  remaining at 0.25 h, 0.5 µM: 97%
[4]
  remaining at 0.25 h, 0.5 µM: 74%
[5]
  remaining at 0.25 h, 0.5 µM: 91%
Cytochrome P450 1A2
  IC50: > 30000 nM
Cytochrome P450 3A4
  IC50: > 30000 nM
Cytochrome P450 2C9
  IC50: > 30000 nM
Cytochrome P450 2C19
  IC50: > 30000 nM
Cytochrome P450 2D6
  IC50: > 30000 nM
[6]
  IC50: > 30000 nM

## COc1ncc(-c2ccc3nccc(-c4ccnnc4)c3c2)cc1NS(=O)(=O)c1ccc(F)cc1F [OMIPALISIB]
[2]
  EC50: 0.6 nM
[7]
  Ki: 0.51 nM
[8]
  EC50: 0.65 nM
[9]
  EC50: 0.21 nM
[10]
  EC50: 0.68 nM
[11]
  EC50: 0.87 nM
HT-29
  GI50: 19.9 nM
NCI-H1975
  GI50: 14.4 nM
PC-3
  GI50: 197 nM
DU-145
  GI50: 16.3 nM
A549
  GI50: 26.6 nM
